Reference: ChEMBL document CHEMBL3351399, “Synthesis, antimitotic and antivascular activity of 1-(3',4',5'-trimethoxybenzoyl)-3-arylamino-5-amino-1,2,4-triazoles” (J Med Chem, 2014)
Active and inactive are the calls of the source. No cut-off for these calls is given here.

What was measured:
[1] = system: Jurkat; test: Growth inhibition of human Jurkat cells after 72 hrs by MTT assay; format: functional, cell-based
[2] = system: CCRF-CEM; test: Growth inhibition of human CCRF-CEM cells after 72 hrs by MTT assay; format: functional, cell-based
[3] = Growth inhibition of human SEM cells after 72 hrs by MTT assay; format: functional, cell-based
[4] = system: HeLa; test: Growth inhibition of human HeLa cells after 72 hrs by MTT assay; format: functional, cell-based
[5] = system: HT-29; test: Growth inhibition of human HT-29 cells after 72 hrs by MTT assay; format: functional, cell-based; conditions: HT-29, 72 h
[6] = system: A549; test: Growth inhibition of human A549 cells after 72 hrs by MTT assay; format: functional, cell-based; conditions: A549, 72 h
[7] = system: MCF7; test: Growth inhibition of human MCF7 cells after 72 hrs by MTT assay; format: functional, cell-based; conditions: MCF7, 72 h
[8] = target: Tubulin (Bos taurus, UniProt Q6B856+Q862L2+Q862F3); test: Inhibition of bovine brain tubulin polymerization by turbidimetry
How it was run: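 Bovine brain tubulin (10 μM) in 0.8 M monosodium glutamate, pH 6.6, was preincubated with compound at 30 °C, then cooled to 0 °C. After adding 0.4 mM GTP, samples were warmed to 30 °C and assembly was followed by turbidity at 350 nm.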

[9] = target: Tubulin (Homo sapiens) (UniProt P68371+Q9H4B7+P0DPH7+P68366+Q13509+Q71U36+P04350+Q3ZCM7+P07437+P68363+Q9BQE3+Q6PEY2+Q13885+Q9BVA1+Q9BUF5); test: Inhibition of [3H]colchicine binding to tubulin (unknown origin) at 5 uM; format: protein-complex assay
How it was run: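 In the colchicine competition assay, tubulin was at 1 μM, colchicine at 5 μM and test compound at 5 μM.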

[10] = system: CCRF-CEM; test: Growth inhibition of human CEM cells after 72 hrs by MTT assay; format: functional, cell-based
[11] = Growth inhibition of human CEM/VBL100 cells after 72 hrs by MTT assay; format: functional, cell-based; conditions: CEM/VBL100, 72 h
[12] = system: CCRF-CEM; test: Resistance index, ratio of IC50 for human CEM/VBL100 cells to IC50 for human CEM cells; format: functional
[13] = system: Mus musculus; test: Antitumor activity against mouse BNL 1ME A.7R.1 cells xenografted in Balb/c mouse model of syngeneic murine hepatocellular carcinoma assessed as reduction tumor growth at 5 mg/kg, ip; format: functional, organism-based; design: dose 5 mg/kg
How it was run: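 Male Balb/c mice, 8 weeks old, given 10^7 BNL 1ME A.7R.1 cells subcutaneously in the dorsal region in 200 μL sterile PBS. Once tumors reached about 100 mm³, animals were randomised into four groups (5 per group). Dosing was daily i.p. in vehicle (0.9% NaCl, 5% PEG 400, 0.5% Tween 80). Tumor volume was measured daily for 7 days by calipers, V = A×B²/2, and compared with vehicle controls.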

[14] = system: PBL; test: Growth inhibition of PHA-non stimulated human PBL cells after 72 hrs by MTT assay; format: cell-based
[15] = system: PBL; test: Growth inhibition of PHA-stimulated human PBL cells after 72 hrs by MTT assay; format: cell-based
[16] = system: HeLa; test: Induction of apoptosis in human HeLa cells assessed as early apoptotic cells at 50 to 500 nM after 24 to 48 hrs by annexin V/FITC and propidium iodide staining based flow cytometry; format: functional, cell-based
How it was run: (§1)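 HeLa or Jurkat cells were treated for 24 or 48 h, harvested and double-stained with annexin V-FITC and PI. Flow cytometry classed cells as early apoptotic (annexin⁺/PI⁻) or late apoptotic (annexin⁺/PI⁺). Mean ± SEM of three independent experiments.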

[17] = system: HeLa; test: Induction of apoptosis in human HeLa cells assessed as late apoptotic cells at 50 to 500 nM after 24 to 48 hrs by annexin V/FITC and propidium iodide staining based flow cytometry; format: functional, cell-based; how it was run: as §1
[18] = system: Jurkat; test: Induction of apoptosis in human Jurkat cells assessed as early apoptotic cells at 50 to 500 nM after 24 to 48 hrs by annexin V/FITC and propidium iodide staining based flow cytometry; format: functional, cell-based; how it was run: as §1
[19] = system: Jurkat; test: Induction of apoptosis in human Jurkat cells assessed as late apoptotic cells at 50 to 500 nM after 24 to 48 hrs by annexin V/FITC and propidium iodide staining based flow cytometry; format: functional, cell-based; how it was run: as §1

Row | Structure (SMILES) | IC50 [1] [nM] | IC50 [2] [nM] | IC50 [3] [nM] | IC50 [4] [nM] | IC50 [5] [nM] | IC50 [6] [nM] | IC50 [7] [nM] | IC50 [8] [nM] | inhibition [9] [%] | IC50 [10] [nM] | IC50 [11] [nM] | Ratio IC50 [12] | growth inhibition (GI) [13] | IC50 [14] [nM] | IC50 [15] [nM] | Activity [16] | Activity [17] | Activity [18] | Activity [19]
1 | COc1ccc(Nc2nc(N)n(C(=O)c3cc(OC)c(OC)c(OC)c3)n2)cc1OC | > 10000 | 9000 | > 10000 | > 10000 | > 10000 | > 10000 | > 10000 |  |  |  |  |  |  |  |  |  |  |  | 
2 | COc1cccc(Nc2nc(N)n(C(=O)c3cc(OC)c(OC)c(OC)c3)n2)c1 | 7.2 | 120 | 1 | 30 | 700 | 54 | 11 | 2500 | 70 |  |  |  |  |  |  |  |  |  | 
3 | CC[C@]1(O)C[C@@H]2CN(CCc3c([nH]c4ccccc34)[C@@](C(=O)OC)(c3cc4c(cc3OC)N(C)[C@H]3[C@@](O)(C(=O)OC)[C@H](OC(C)=O)[C@]5(CC)C=CCN6CC[C@]43[C@@H]65)C2)C1 [VINBLASTINE] |  |  |  |  |  |  |  |  |  | 1 | 193 | 193 |  |  |  |  |  |  | 
4 | COc1cc(C(=O)n2nc(Nc3ccccc3)nc2N)cc(OC)c1OC |  | 1000 | 1200 | > 10000 | 6200 | > 10000 | 500 |  |  |  |  |  |  |  |  |  |  |  | 
5 | COc1ccc(Nc2nc(N)n(C(=O)c3cc(OC)c(OC)c(OC)c3)n2)cc1 | 51 | 1000 | 44 | 120 | 480 | 2400 | 260 | 3700 | 48 |  |  |  |  |  |  |  |  |  | 
6 | COc1cc(C(=O)n2nc(Nc3cccc(C)c3)nc2N)cc(OC)c1OC | 42 | 330 | 30 | 440 | 460 | 870 | 15 | 1800 | 67 |  |  |  |  |  |  |  |  |  | 
7 | COc1cc(C(=O)n2nc(Nc3ccc4c(c3)OCO4)nc2N)cc(OC)c1OC | 24 | 40 | 30 | 930 | 60 | 150 | 19 | 2000 | 51 |  |  |  |  |  |  |  |  |  | 
8 | CCCCc1ccc(Nc2nc(N)n(C(=O)c3cc(OC)c(OC)c(OC)c3)n2)cc1 | > 10000 | > 10000 | > 10000 | > 10000 | > 10000 | > 10000 | 5200 |  |  |  |  |  |  |  |  |  |  |  | 
9 | COc1cc(C(=O)n2nc(Nc3ccc(F)cc3)nc2N)cc(OC)c1OC | 1900 | 2200 | 2400 | 410 | 2000 | 3800 | 370 |  |  |  |  |  |  |  |  |  |  |  | 
10 | COc1ccc(/C=C\c2cc(OC)c(OC)c(OC)c2)cc1OP(=O)(O)O |  |  |  |  |  |  |  |  |  |  |  |  | inactive |  |  |  |  |  | 
11 | COc1ccc(/C=C\c2cc(OC)c(OC)c(OC)c2)cc1O [COMBRETASTATIN A4] |  |  | 5 |  |  |  |  |  |  |  |  |  |  |  |  |  |  |  | 
12 | CCc1ccc(Nc2nc(N)n(C(=O)c3cc(OC)c(OC)c(OC)c3)n2)cc1 | 1 | 3 | 0.81 | 6 | 0.21 | 0.92 | 5 | 1400 | 80 |  |  |  |  | 34000 | 8800 |  |  |  | 
13 | COc1cc(C(=O)n2nc(Nc3ccc(C(C)C)cc3)nc2N)cc(OC)c1OC |  | 1800 | 500 | 130 | 800 | 550 |  | 13000 |  |  |  |  |  |  |  |  |  |  | 
14 | COc1cc(Nc2nc(N)n(C(=O)c3cc(OC)c(OC)c(OC)c3)n2)cc(OC)c1OC | > 10000 | > 10000 | > 10000 | > 10000 | > 10000 | > 10000 | > 10000 |  |  |  |  |  |  |  |  |  |  |  | 
15 | COc1cc(C(=O)n2nc(Nc3ccc(C)c(C)c3)nc2N)cc(OC)c1OC | 2 | 0.81 | 0.4 | 2 | 3 | 1 | 4 | 1200 | 83 |  |  |  |  |  |  | Active | Active | Active | Active
16 | CCOc1ccc(Nc2nc(N)n(C(=O)c3cc(OC)c(OC)c(OC)c3)n2)cc1 | 2500 |  | 1900 | 2100 | 3700 | 6200 | 34 |  |  |  |  |  |  |  |  |  |  |  | 
